System: MS2 coat protein
Experiment: apparent Kd, MS2 coat protein; higher = weaker binding; RNA-MaP array; FMN 200 µM where present
Outline: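 Green signal was scaled to red-channel RNA signal and control-cluster median Fmax, and the apparent Kd was taken as the median of filtered per-cluster binding-curve fits. The binding series used SNAP-549-labelled MS2 coat protein from 0.7 or 1.5 nM, doubling to 3 µM, on designs transcribed by stalled E. coli RNA polymerase on Illumina sequencing-chip clusters. Each series ran without and then with constant ligand in 100 mM Tris-HCl pH 7.5, 80 mM KCl, 4 mM MgCl2, BSA, DTT, yeast tRNA and Tween-20.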

[1] = designed as: ON switch for flavin mononucleotide, no ligand
[2] = ligand present: flavin mononucleotide, designed as: ON switch for flavin mononucleotide
[3] = designed as: OFF switch for flavin mononucleotide, no ligand
[4] = ligand present: flavin mononucleotide, designed as: OFF switch for flavin mononucleotide

Row | Sequence | apparent Kd [1] | apparent Kd [2] | apparent Kd [3] | apparent Kd [4]
1 | UGGUACUAGGGAGGAUAUGGGAAGAUACAUGAGGAUCACCCAUGUUUAAGAAAGCCGAGAGGCAACUAGAAGGCCCUAGUACCU | 278 nM | 13.8 nM |  | 
2 | CGAAGUCCGUAGAAGGGUGACAUGAGGAUCACCCAUGUGCGAGCCGAGGGAGUCAGCGGCUCGCCACAGGAUAUACGGAGCACG | 33.5 nM | 21.7 nM |  | 
3 | UGGUACUAGGGAGGAUAUGGGAAGAUACAUGAGGAUCACCCAUGUUUAAGAAUGCCGAGAGGCGACUAGAAGGCCCUAGUACCU | 311 nM | 15.3 nM |  | 
4 | CAUUGCGAAGGAUAUACAUGAGGAUCACCCAUGUGUUUCCUCACGCACGGGAGUAGCGGUAGAAGGUCGCAGAA |  |  | 14.7 nM | 29.4 nM
5 | ACAACCAGAGGAUAUGCGCAUAGAUCAGACUUUGUUUCUGAACAUGAGGAUCACCCAUGUAGAAGGCUGUAACA |  |  | 34.9 nM | 33.9 nM
6 | GCAUUUUAUGCAGGAUAUUGACUUUGGAUUAAACAAGAAGGGCAUAACAUGAGGAUCACCCAUGUUAUAUAGGUAUAUAUGUUC |  |  | 7.45 nM | 9.62 nM
7 | ACUUAGUACAAUUUAGAUCUACAUGAGGAUCACCCAUGUACUGAGGAUAUCAGCUCGAAUAGAGCUGAGAAGGCAGAAGUACUU | 245 nM | 53.5 nM |  | 
8 | ACGCUUUGGGAGAAGGUACUUUAAAAUAUUUCCACAUGAGGAUCACCCAUGUAAGGAUAUCCCAUCGUUAAAUAUUAUACAGCA |  |  | 8.91 nM | 6.88 nM
9 | AGUCGGAGCAGAGGAUAUACAUGAGGAUCACCCAUGUAAAUGGAAGAAGCCUGGAAACAGGCAAUGUAGAAGGCUGCUCCGACA |  |  | 132 nM | 708 nM
10 | UGAGCAUCAGGAUAUAUGUGGCGACCGUGAGGUCGAAGGUUACAUGAGGAUCACCCAUGUAGAAGGGAUGUUCU |  |  | 62.6 nM | 203 nM
11 | CAGUACUGAGGAUAUACAUGAGGAUCACCCAUGUGUUCCAGCUAGGAAACUAGGAAAAGUAGAAGGCAGUACUG |  |  | 22.1 nM | 261 nM
12 | CUAGCAUACCGAGGAUAUUCAUAUAAUAAAUAAACAUGAGGAUCACCCAUGUGGCGAAAGCCUAGGGAGAAGGCGGAAUGCUAA | 185 nM | 24.8 nM |  | 
13 | UUAUUAUAUGUAGGAUAUGCGUAUUAUUGUUAUGCAGAAGGACAUGAGGAUCACCCAUGUAUAUUAUUGUUAUGUAUUAUAUAU |  |  | 30.5 nM | 69.3 nM
14 | AGUAUGUACGCAGGAUAUACAUGAGGAUCACCCAUGUGGAACAGUGUAGUACUAGUUGAUCCUCAGUAGAAGGGCGGCCGAAUA |  |  | 49.3 nM | 62.6 nM
15 | UUAUGCUUAGAGAAGGUUCAAACUACAUAUUGCGCACAUGAGGAUCACCCAUGUUGGUGAAUAAGAAAGGAUAUUUGACUGUGC |  |  | 245 nM | 171 nM
16 | UUGGACGUCGUAGGAUAUGUAGGAUAUUCCUACAUGAGGAUCACCCAUGUUGACAUGGCAGAAGGACAGAAGGACGAUGUCCAU | 938 nM | 129 nM |  | 
17 | GUGUACGGAGGAUAUAUGUGGGCAGGCUGACCUGCAGCUUCACAUGAGGAUCACCCAUGUAGAAGGCUGUACAC |  |  | 22.7 nM | 114 nM
18 | CAUAUCGUAAGAGGAUAUAUGAGUCCUACAUGAGGAUCACCCAUGUAGGUGAUCUAACGAGAUUAGUAGAAGGCUUACGAUAUG | 16.2 nM | 7.62 nM |  | 

Row | Sequence | apparent Kd [1] | apparent Kd [2] | apparent Kd [3] | apparent Kd [4]
19 | GGUAGAAACAUUAACAUGAGGAUCACCCAUGUCAAAAGAAAUGAGGAUAUCGUAUACAAUGUAUAUGAGAAGGCAUGGUCUACC | 7.78 nM | 5.77 nM |  | 
20 | UUUUUGUCAGGAUAUCAAAAGUACUACUUCGGUAGUACUUUUGAGAAGGGACAUGAGGAUCACCCAUGUAGUUU |  |  | 61.4 nM | 285 nM
21 | UUAUUUAGGUAGGAUAUCGAUAUUAAUCCCUAUCGAGAAGGGUCUACAUGAGGAUCACCCAUGUUAGCAUGUUU |  |  | 21.5 nM | 21.3 nM
22 | UGAAAUCAUGUAGGAUAUGCAUGGCGAAGCUACGCAGAAGGACAUGAGGAUCACCCAUGUUAUAGCUACCAAGUUAGGUGGCAA |  |  | 155 nM | 138 nM
23 | CGUUUGGGAGGAUAUCCAAUAUAUGACAUGAGGAUCACCCAUGUUUCCACUCGUACCUCCGGAGAAGGCCCUGCGU |  |  | 22.9 nM | 21 nM
24 | UACCCUUGUGAGAAGGCGCCGCAGAUUUUACGGCGAGGAUAUCACAUGAGGAUCACCCAUGUUCCUGAGCCUACAAGUGUGGGC |  |  | 338 nM | 313 nM
25 | UCAUACAUGAGGAUCACCCAUGACAUGAGGAUCACCCAUGUGCAGGAUAUACGUGAUAUAAUAUAGUAGAAGGGCAGACUAUAU |  |  | 51.9 nM | 57.6 nM
26 | UGAUCGAGAGAUCUUAGAUUCUGGUAGGAUAUACAUUAUAGAAGAUAUACAUGAGGAUCACCCAUGUAGAAGGACUAGAGUCUA |  |  | 6.73 nM | 9.72 nM
27 | CUUUAUCACUAUACAUGAGGAUCACCCAUGUUAUCAUCAUGAGAGGAUAUCGUAUUUGGAUUUUUCGAGAAGGCUCUAUUGUAU | 152 nM | 53.9 nM |  | 
28 | UUAUACGUUGAGGAUAUGCGAUUUAGUAUAGUUGUAGAAGGCGAUACAUGAGGAUCACCCAUGUUUAUGGGCAU |  |  | 328 nM | 257 nM
29 | CUGAGGAAAGGAUAUACAUCAAACUCCUCAUCCUCGAAAGAACAUGAGGAUCACCCAUGUAGAAGGUUCGCGGU |  |  | 37.2 nM | 29.8 nM
30 | UGUUACUAGUAAGGAUAUACUUGCAAUAAGCUUGUAGAAGGUACAGUCUUUUGUAUAACAUGUUUACAUGAGGAUCACCCAUGU | 10.6 nM | 9.66 nM |  | 
31 | GGACAUUUACAGAAGGGCAAAUUUUUUAUUGAAUAUUUAGUUCUGUUUUGCAGGAUAUGUUUUACAUGAGGAUCACCCAUGUCC | 79.9 nM | 30.6 nM |  | 
32 | AAUAACAGAGGAUAUACUGUUUUAUGUGUUUGUUGUUUUGAACAUGAGGAUCACCCAUGUAGAAGGCUGAAUGA |  |  | 28.1 nM | 25.9 nM
33 | UUAUUAUAUGUAGGAUAUGUAUAUUAUUAUUGUGCAGAAGGACAUGAGGAUCACCCAUGUAUAUUAUUAUUAUAUAUUAUAUAU |  |  | 21.4 nM | 17.1 nM
34 | UGUCGCAGCAGAGGAUAUUACAUGAGGAUCACCCAUGUAUGAACCAAUAGCUGGAAACAGCAAUGUAAGAAGGCUGCUCCGACA |  |  | 11.7 nM | 128 nM
35 | UGUAUGUAGGCAGGAUAUACAUGAAUAUAUAUGAUGUAGUAUGAUGUAACAUGAGGAUCACCCAUGUAGAAGGGCCAGUGUAUG |  |  | 77.8 nM | 129 nM
36 | CUAGCUUGCACAGGAUAUAGGCUCGGAGCUUACAUGAGGAUCACCCAUGUAGUGCGAGUGAAGCACUAGAAGGGUGAUGGGUAG | 40.4 nM | 22.8 nM |  | 
